The source made the active and inactive calls. No cut-off for these calls is given here.
Legend:
[1] = Selectivity ratio of EC50 for antitrypanosomal activity against bloodstream form Trypanosoma brucei brucei 427 assessed as cell viability after 24 hrs to antitrypanosomal activity against bloodstream form Trypanosoma brucei brucei 427 assessed as cell viability after 48 hrs; type: functional
[2] = tested on: Trypanosoma brucei brucei; experiment: Antitrypanosomal activity against bloodstream form Trypanosoma brucei brucei 427 […] assessed as cell viability after 48 hrs by propidium iodide staining based flow cytometric analysis; type: functional, organism-based; conditions: Trypanosoma brucei, 427, 48 h
Summary of the method: (§1)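 Viability of bloodstream T. b. brucei 427 redox-reporter line under lower-density conditions: 1.2×10^4 parasites/mL seeded, 48 h exposure, compound tested up to 60 µM. Nifurtimox included as positive control. Viability read by PI exclusion on flow cytometry.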

J774 [3] = experiment: Cytotoxicity against mouse J774 cells assessed as reduction in cell viability after 24 hrs by WST-1 assay; type: cell-based; conditions: J774, 24 h
Summary of the method: (§2)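 J774 murine macrophages in DMEM with 10% FBS, 37 °C, 5% CO2. Exposed 24 h to a 6-point compound series, in triplicate, up to 120 µM with DMSO 1% v/v. Viability read with WST-1 reagent relative to DMSO control and EC50 taken from nonlinear fit. The selectivity index is the macrophage EC50 divided by the trypanosome EC50.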

J774 [4] = experiment: Cytotoxicity against mouse J774 cells assessed as reduction in cell viability at 120 uM after 24 hrs by WST-1 assay; type: cell-based; conditions: j774, 24 h; summary of the method: as §2
J774 [5] = experiment: Cytotoxicity against mouse J774 cells assessed as reduction in cell viability >120 uM after 24 hrs by WST-1 assay; type: cell-based; conditions: j774, 24 h; summary of the method: as §2
[6] = tested on: Trypanosoma brucei brucei; experiment: Antitrypanosomal activity against bloodstream form Trypanosoma brucei brucei 427 […] assessed as cell viability at 5 uM after 24 hrs by propidium iodide staining based flow cytometric analysis relative to control; type: functional
Summary of the method: (§3)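 Bloodstream T. b. brucei 427 expressing hGrx1-roGFP2 (line 449_Grx-roGFP2), grown in HMI-9 with 10% FBS, 37 °C, 5% CO2. Biosensor induced with oxytetracycline (1 µg/mL final). Exponential-phase cells seeded at 5×10^5/mL and exposed 24 h to a single 5 µM screen, or to 0.0001–120 µM for EC50. DMSO ≤1% v/v. Viability read by PI exclusion on flow cytometry, expressed relative to DMSO control. EC50 from nonlinear fit; ≥3 replicates, S.D.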

[7] = tested on: Trypanosoma brucei brucei; experiment: Antitrypanosomal activity against bloodstream form Trypanosoma brucei brucei 427 […] assessed as cell viability upto 60 uM after 48 hrs by propidium iodide staining based flow cytometric analysis; type: functional, organism-based; conditions: dose microM <=60, time 48.0 hrs; summary of the method: as §1
[8] = tested on: Trypanosoma brucei brucei; experiment: Antitrypanosomal activity against bloodstream form Trypanosoma brucei brucei 427 […] assessed as cell viability after 24 hrs by propidium iodide staining based flow cytometric analysis; type: functional, organism-based; conditions: Trypanosoma brucei, 427, 24 h; summary of the method: as §3
[9] = Selectivity index, ratio of EC50 for cytotoxicity against mouse J774 cells to EC50 for antitrypanosomal activity against bloodstream form Trypanosoma brucei brucei 427; type: toxicity, cell-based; conditions: read-out: Ratio EC50; summary of the method: as §2
DNA [10] = experiment: Competitive binding affinity to Escherichia coli XL-1 pUC18 K-DNA at 20 uM after 30 to 120 mins by DAPI staining based spectrofluorimetric method relative to control; type: nucleic-acid assay; conditions: time 30-120 min
Summary of the method: (§4)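 pUC18 or pUC18 carrying a T. brucei minicircle, 5 nM in PBS pH 7.4, incubated 30 or 120 min with 20 µM compound or DMSO 1% v/v. DAPI then added to 500 nM final and emission recorded by spectrofluorimetry (ex 358 nm, em 368–600 nm). Fluorescence normalized to the DNA+DMSO+DAPI control set at 100%. Mean ± S.D., n=3.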

[11] = tested on: Trypanosoma brucei brucei; experiment: Antitrypanosomal activity against Trypanosoma brucei brucei AnTaT 1.1 infected in Balb/cJ mouse assessed as reduction in parasitemia at 40 mg/kg, ip for single dose and measured after 7 to 17 days; type: functional, organism-based; conditions: time 7-17 day
Summary of the method: (§5)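 Female BalB/cJ mice, 6-8 weeks, ~20 g, infected ip with 10^4 bloodstream T. b. brucei AnTaT 1.1. From day 4 post-infection, groups of 6 dosed ip in 300 µL PBS: daily for 7 days at 2.09 or 8.36 mg/Kg, or one 40 mg/Kg dose; vehicle DMSO 3.3 mg/Kg/day for 7 days. Parasitemia from submandibular blood counted by light microscopy in a Neubauer chamber. Detection limit ≥2.5×10^4 parasites/mL. Kruskal-Wallis test versus vehicle.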

[12] = tested on: Trypanosoma brucei brucei; experiment: Induction of cell cycle arrest in bloodstream form Trypanosoma brucei brucei 427 assessed as accumulation at 1K+1N cells at 41 nM after 24 hrs by DAPI. staining based epifluorescence microscopic analysis (reference value: 80%); type: functional
Summary of the method: (§6)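 Parasites at 5×10^5/mL treated 24 h with DMSO 1%, DAC 41 nM, or compound at 12 or 7 nM. Cells fixed in 4% paraformaldehyde for 18 min at room temperature and smeared on slides. Mounted in DAPI medium and scored by epifluorescence microscopy (60X/100X) for kinetoplast/nucleus configuration. At least 50 cells per sample.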

[13] = tested on: Trypanosoma brucei brucei; experiment: Induction of cell cycle arrest in bloodstream form Trypanosoma brucei brucei 427 assessed as accumulation at 0K+1N cells at 41 nM after 24 hrs by DAPI. staining based epifluorescence microscopic analysis relative to control; type: functional; summary of the method: as §6
DNA [14] = experiment: Competitive binding affinity to Escherichia coli XL-1 pUC18 plasmid DNA at 20 uM after 30 to 120 mins by DAPI staining based spectrofluorimetric method relative to control; type: nucleic-acid assay; conditions: time 30-120 min; summary of the method: as §4
[15] = tested on: Trypanosoma brucei brucei; experiment: Induction of cell cycle arrest in bloodstream form Trypanosoma brucei brucei 427 assessed as accumulation at G0/G1 phase at 41 nM after 24 hrs by propidium iodide staining based flow cytometric analysis (reference value: 49%); type: functional
[16] = tested on: Trypanosoma brucei brucei; experiment: Induction of cell cycle arrest in bloodstream form Trypanosoma brucei brucei 427 assessed as accumulation at G2/M phase at 41 nM after 24 hrs by propidium iodide staining based flow cytometric analysis (reference value: 20%); type: functional
[17] = tested on: Trypanosoma brucei brucei; experiment: (§7) Antitrypanosomal activity against bloodstream form Trypanosoma brucei brucei 427 […] assessed as cell viability at 10 nM preincubated in heat-inactivated serum for 45 mins followed by culture addition and measured after 24 hrs by propidium iodide staining based flow cytometric analysis (reference value: 98.5 +/- 1.4%); type: functional; conditions: time 48.0 hrs, in the assay text read “for 24 hrs” for “for 45 mins”
Summary of the method: (§8)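 Compound at 100 µM, with ≤1% v/v DMSO, held 24 h at 37 °C in fresh serum or in serum heat-inactivated at 54 °C for 45 min. It was then added to 449-hGrx-roGFP2 T. brucei cultures at 10 or 1000 nM final. Viability after 24 h was read by PI flow cytometry as in the standard assay. Untreated serum-exposed controls were included; mean ± SD.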

[18] = tested on: Trypanosoma brucei brucei; experiment: Induction of membrane permeability in bloodstream form Trypanosoma brucei brucei 427 assessed as change in integrity at EC50 concentration after 4 hrs by propidium iodide staining based flow cytometric analysis
[19] = tested on: Trypanosoma brucei brucei; experiment: Induction of oxidative stress in bloodstream form Trypanosoma brucei brucei 427 up to 5 times EC50 concentration after 4 hrs by propidium iodide staining based flow cytometric analysis; type: functional
[20] = tested on: Trypanosoma brucei brucei; experiment: Induction of cell cycle arrest in bloodstream form Trypanosoma brucei brucei 427 assessed as accumulation at G2/M phase at 7 nM after 24 hrs by propidium iodide staining based flow cytometric analysis (reference value: 20%); type: functional
[21] = tested on: Trypanosoma brucei brucei; experiment: Antitrypanosomal activity against bloodstream form Trypanosoma brucei brucei 427 assessed as cell viability at 10 nM after 24 hrs by propidium iodide staining based flow cytometric analysis (reference value: 100 +/- 10%); type: functional
[22] = tested on: Trypanosoma brucei brucei; experiment: Antitrypanosomal activity against bloodstream form Trypanosoma brucei brucei 427 assessed as cell viability at 1000 nM after 24 hrs by propidium iodide staining based flow cytometric analysis (reference value: 100 +/- 10%); type: functional
[23] = tested on: Trypanosoma brucei brucei; experiment: Induction of cell cycle arrest in bloodstream form Trypanosoma brucei brucei 427 assessed as accumulation at 1K+1N cells at 7 nM after 24 hrs by DAPI. staining based epifluorescence microscopic analysis (reference value: 80%); type: functional; summary of the method: as §6
[24] = tested on: Trypanosoma brucei brucei; experiment: Induction of cell cycle arrest in bloodstream form Trypanosoma brucei brucei 427 assessed as accumulation at G0/G1 phase at 7 nM after 24 hrs by propidium iodide staining based flow cytometric analysis (reference value: 49%); type: functional
[25] = tested on: Trypanosoma brucei brucei; experiment: Antitrypanosomal activity against Trypanosoma brucei brucei AnTaT 1.1 infected in Balb/cJ mouse assessed as reduction in parasitemia at 2.09 to 8.36 mg/kg, ip administered for 7 days and measured up to 17 days; type: functional, organism-based; conditions: dose 2.09-8.36 mg/kg, time 7.0 day; summary of the method: as §5
DNA [26] = experiment: Competitive binding affinity to Escherichia coli XL-1 pUC18 plasmid DNA at 20 uM after 120 mins by DAPI staining based spectrofluorimetric method relative to control; type: nucleic-acid assay; summary of the method: as §4
[27] = tested on: Trypanosoma brucei brucei; experiment: Induction of cell cycle arrest in bloodstream form Trypanosoma brucei brucei 427 assessed as accumulation at G0/G1 phase at 14 nM after 24 hrs by propidium iodide staining based flow cytometric analysis (reference value: 49%); type: functional
[28] = tested on: Trypanosoma brucei brucei; experiment: as §7, with “1000” for “10”; type: functional; conditions: time 48.0 hrs, in the assay text read “for 24 hrs” for “for 45 mins”; summary of the method: as §8
DNA [29] = experiment: Competitive binding affinity to Escherichia coli XL-1 pUC18 K-DNA at 20 uM after 120 mins by DAPI staining based spectrofluorimetric method relative to control; type: nucleic-acid assay; summary of the method: as §4
[30] = tested on: Trypanosoma brucei brucei; experiment: Induction of cell cycle arrest in bloodstream form Trypanosoma brucei brucei 427 assessed as accumulation at single kinetoplast and septum like or partitioned nucleus cells at 7 nM after 24 hrs by DAPI. staining based epifluorescence microscopic analysis relative to control; type: functional; summary of the method: as §6
[31] = tested on: Trypanosoma brucei brucei; experiment: Induction of cell cycle arrest in bloodstream form Trypanosoma brucei brucei 427 assessed as accumulation at S phase at 7 nM after 24 hrs by propidium iodide staining based flow cytometric analysis (reference value: 31%); type: functional
[32] = tested on: Trypanosoma brucei brucei; experiment: Induction of cell cycle arrest in bloodstream form Trypanosoma brucei brucei 427 assessed as accumulation at G2/M phase at 14 nM after 24 hrs by propidium iodide staining based flow cytometric analysis (reference value: 20%); type: functional
[33] = tested on: Trypanosoma brucei brucei; experiment: as §7, with “fresh” for “heat-inactivated”, “100” for “98.5”, “3.5%)” for “1.4%)”; type: functional; conditions: time 48.0 hrs, in the assay text read “for 24 hrs” for “for 45 mins”; summary of the method: as §8
[34] = tested on: Trypanosoma brucei brucei; experiment: as §7, with “1000” for “10”, “fresh” for “heat-inactivated”, “100” for “98.5”, “3.5%)” for “1.4%)”; type: functional; conditions: time 48.0 hrs, in the assay text read “for 24 hrs” for “for 45 mins”; summary of the method: as §8

`CCOC(=O)c1csc(NC(=O)c2csc(NC(=O)c3csc(NC(=O)OC(C)(C)C)n3)n2)n1` showed a Ratio EC50 [1] of 5, an EC50 [2] of 57 nM and an EC50 (J774 [3]) of 5000 nM.

With `CC(C)c1sc(NC(=O)c2cc(NC(=O)c3nc(NC(=O)OC(C)(C)C)sc3C(C)C)cn2C)nc1C(=O)O` the Activity (J774 [4]) was “Non-Toxic”, the Activity (J774 [5]) was “Nd(Insoluble)” and the Activity [6] was 48.5%.

In the case of `CC(=O)Nc1nc(C(=O)Nc2cc(C(=O)Nc3nc(C(=O)O)c(C(C)C)s3)n(C)c2)c(C(C)C)s1`, the Activity (J774 [4]) is reported as “Non-Toxic”, the Activity (J774 [5]) is reported as “Nd(Insoluble)” and the Activity [7] is reported as “inactive”. For the same molecule, the Activity [6] was 113.1%.

In the case of `Cn1cc(NC(=O)c2csc(NC(=O)OC(C)(C)C)n2)cc1C(=O)Nc1nc(C(=O)O)cs1`, the Activity (J774 [4]) is reported as “Non-Toxic”, the EC50 [8] is reported as 3320 nM and the Activity (J774 [5]) is reported as “Nd(Insoluble)”. It also gave an Activity [6] of 23.6% and a selectivity ratio [9] greater than 35.

With `CC(=O)NCC(=O)O.CC(=O)NCC(=O)O.N=C(N)c1ccc(/N=N/Nc2ccc(C(=N)N)cc2)cc1` [DIMINAZENE DIACETURATE] the Activity (DNA [10]) was 22%, the EC50 [8] was 41 nM and the Activity [11] was “Active”. It also gave an Activity [12] of 44%, an Activity [13] of 39% and an Activity (DNA [14]) of 22%. For the same molecule, the Activity [15] was 7% and the Activity [16] was 93%.

In the case of `CCOC(=O)c1csc(NC(=O)c2cc([N+](=O)[O-])cn2C)n1`, the Activity [6] is reported as 120.5%.

With `CCOC(=O)c1csc(NC(=O)c2cc(NC(=O)c3csc(NC(=O)OC(C)(C)C)n3)cn2C)n1` the EC50 [8] was 7.1 nM, the Activity [17] was 104.6% and the Activity [18] was “inactive”. The Activity [19] was “inactive”, the Activity [20] was 22% and the Activity [21] was 54.1%. The Activity [22] was 10.7%, the Activity [23] was 46% and the Activity [24] was 44%. For the same molecule, the Activity [25] was “inactive”, the Activity (DNA [26]) was “inactive” and the Activity [27] was 6%. For the same molecule, the Activity [28] was 17.5%, the Activity (DNA [29]) was 48% and the Activity [30] was 26%. The Activity [31] was 34%, the Activity [6] was 0.06% and the selectivity ratio [9] was 5560. It also gave an Activity [32] of 94%, an Activity [33] of 84.2% and an Activity [34] of 17.2%. The EC50 (J774 [3]) was no less than 40000 nM.
